Data set [1] addresses T1, Peroxisome proliferator-activated receptor alpha (Homo sapiens, UniProt Q07869).
T1 sequence (Q07869 whole entry): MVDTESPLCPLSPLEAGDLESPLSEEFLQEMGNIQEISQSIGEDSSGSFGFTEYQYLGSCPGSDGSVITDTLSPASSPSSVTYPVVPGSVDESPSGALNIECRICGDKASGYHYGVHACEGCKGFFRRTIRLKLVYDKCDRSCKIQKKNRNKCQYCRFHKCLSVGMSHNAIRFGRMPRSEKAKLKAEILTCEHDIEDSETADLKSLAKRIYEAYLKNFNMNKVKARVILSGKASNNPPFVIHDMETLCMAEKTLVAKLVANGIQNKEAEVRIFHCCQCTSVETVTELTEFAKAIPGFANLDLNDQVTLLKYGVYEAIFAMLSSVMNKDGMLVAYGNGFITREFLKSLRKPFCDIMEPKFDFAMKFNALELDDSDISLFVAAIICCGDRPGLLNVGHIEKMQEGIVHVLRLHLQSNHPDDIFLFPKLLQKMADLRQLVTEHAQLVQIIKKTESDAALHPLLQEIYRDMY
Put plainly: Partial agonist activity at Gal4-fused PPARalpha LBD (unknown origin) expressed in HEK293T cells after 14 to 16 hrs by dual-Glo luciferase assay. In kind it is cell-based. The gist of the method:
(§1)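 Gal4 hybrid reporter assay in transiently transfected HEK293T cells. Constructs fuse the yeast Gal4 DNA-binding domain to the human receptor LBD. Firefly luciferase is the reporter. Constitutive renilla luciferase monitors transfection efficiency and toxicity. EC50 and maximal relative activation are reported as mean±S.E.M., n≥3.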

Data set [2] concerns the target T2, Peroxisome proliferator-activated receptor gamma (Homo sapiens) (UniProt P37231).
T2 sequence (whole entry): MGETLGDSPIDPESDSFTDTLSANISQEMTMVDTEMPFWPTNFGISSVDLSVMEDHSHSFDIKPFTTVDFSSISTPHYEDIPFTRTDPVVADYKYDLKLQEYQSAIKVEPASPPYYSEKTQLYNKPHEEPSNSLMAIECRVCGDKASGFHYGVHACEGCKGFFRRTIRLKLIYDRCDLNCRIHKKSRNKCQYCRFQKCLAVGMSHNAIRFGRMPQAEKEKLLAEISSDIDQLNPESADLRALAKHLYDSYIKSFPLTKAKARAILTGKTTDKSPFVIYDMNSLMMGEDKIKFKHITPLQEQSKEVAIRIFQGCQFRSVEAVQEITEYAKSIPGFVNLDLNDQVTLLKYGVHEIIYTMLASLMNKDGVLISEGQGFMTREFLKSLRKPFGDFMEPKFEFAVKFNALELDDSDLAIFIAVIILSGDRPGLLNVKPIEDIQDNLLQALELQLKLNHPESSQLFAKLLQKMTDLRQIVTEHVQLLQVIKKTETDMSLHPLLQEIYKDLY
As to the kind of experiment: Partial agonist activity at recombinant N-terminal GFP-fused PPARgamma LBD (unknown origin) assessed as increase in biotinylated-CBP peptide recruitment measured after 2 hrs by HTRF assay. The gist of the method:
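Cell-free HTRF assay of CBP coactivator recruitment to recombinant PPARγ protein.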

The target of data set [3] is T2, Peroxisome proliferator-activated receptor gamma (Homo sapiens). As to the kind of experiment: Partial agonist activity at Gal4-fused PPARgamma LBD (unknown origin) expressed in HEK293T cells after 14 to 16 hrs by dual-Glo luciferase assay relative to pioglitazone. The format is cell-based. The gist of the method: as §1
Data set [4] concerns the target T3, RXR alpha/PPAR gamma (Homo sapiens) (UniProt P37231+P19793). As to the kind of experiment: Partial agonist activity at 1:1 Gal4-fused PPARgamma LBD/Gal4-fused RXRalpha (unknown origin) expressed in HEK293T cells after 14 to 16 hrs by dual-Glo luciferase assay. The format is cell-based. The gist of the method: (§2)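 Gal4-PPARγ hybrid reporter assay in HEK293T cells with Gal4-RXRα co-transfected. Firefly luciferase is the read-out, with constitutive renilla as the transfection and viability control. Efficacy is expressed relative to pioglitazone (1 µM). Activity data are normalized to counter variations in receptor protein amount.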

Data set [5] is described as follows: Effect on recombinant PPARgamma LBD/N-terminal GFP-fused RXRalpha mutant LBD (unknown origin) protein-protein dimerization at 10 uM measured after 2 hrs by HTRF assay. The note with it: human. Summed up:
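Cell-free HTRF assay of PPARγ–RXRα dimerization on recombinant proteins.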

Data set [6] addresses T3, RXR alpha/PPAR gamma (Homo sapiens). As to the kind of experiment: Partial agonist activity at 1:2 Gal4-fused PPARgamma LBD/Gal4-fused RXRalpha (unknown origin) expressed in HEK293T cells at 0.1 to 1 uM after 14 to 16 hrs by dual-Glo luciferase assay. In kind it is cell-based. The gist of the method:
as §2

The test system of data set [7] is PPARgamma/RXR (Homo sapiens). Put plainly: Partial agonist activity at PPARgamma/RXR (unknown origin) expressed in HEK293T cells at 0.1 to 1 uM after 14 to 16 hrs by PPRE1 reporter gene based dual-Glo luciferase assay. The settings on record: HEK-293T. For orientation: Reporter assays use an easily measured gene product as a stand-in for the process of interest.
Data set [8] concerns the target T4, Peroxisome proliferator-activated receptor delta (Homo sapiens, UniProt Q03181).
T4 sequence (Q03181 whole entry): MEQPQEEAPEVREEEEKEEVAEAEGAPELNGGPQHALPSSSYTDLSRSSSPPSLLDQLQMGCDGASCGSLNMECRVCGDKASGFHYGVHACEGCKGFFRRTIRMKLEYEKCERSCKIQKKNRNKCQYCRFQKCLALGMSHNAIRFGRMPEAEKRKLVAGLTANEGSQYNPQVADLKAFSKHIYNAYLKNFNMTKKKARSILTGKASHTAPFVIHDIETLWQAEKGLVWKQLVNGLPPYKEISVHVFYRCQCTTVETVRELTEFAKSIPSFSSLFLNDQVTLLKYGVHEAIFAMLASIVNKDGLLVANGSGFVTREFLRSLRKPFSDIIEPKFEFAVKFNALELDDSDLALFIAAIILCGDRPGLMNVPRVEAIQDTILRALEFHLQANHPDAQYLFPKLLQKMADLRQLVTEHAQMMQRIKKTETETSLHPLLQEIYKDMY
As to the kind of experiment: Partial agonist activity at Gal4-fused PPARdelta LBD (unknown origin) expressed in HEK293T cells after 14 to 16 hrs by dual-Glo luciferase assay. In kind it is cell-based. Summed up:
as §1

Data set [9] concerns the target T5, Peroxisome proliferator-activated receptor alpha (Homo sapiens) (UniProt Q07869).
T5 sequence (whole entry): T1 sequence (Q07869 whole entry)
Put plainly: Partial agonist activity at Gal4-fused PPARalpha LBD (unknown origin) expressed in HEK293T cells after 14 to 16 hrs by dual-Glo luciferase assay relative to GW7647. The format is cell-based. The gist of the method:
as §1

For data set [10], the target named is T6, Peroxisome proliferator-activated receptor gamma (Homo sapiens, UniProt P37231).
T6 sequence (P37231 whole entry): T2 sequence (whole entry)
As to the kind of experiment: Partial agonist activity at Gal4-fused PPARgamma LBD (unknown origin) expressed in HEK293T cells after 14 to 16 hrs by dual-Glo luciferase assay. In kind it is cell-based. Summed up: as §1

The target of data set [11] is T7, Peroxisome proliferator-activated receptor delta (Homo sapiens) (UniProt Q03181).
T7 sequence (whole entry): T4 sequence (Q03181 whole entry)
As to the kind of experiment: Partial agonist activity at Gal4-fused PPARdelta LBD (unknown origin) expressed in HEK293T cells after 14 to 16 hrs by dual-Glo luciferase assay relative to L165041. The format is cell-based. Summed up: as §1

The target of data set [12] is T7, Peroxisome proliferator-activated receptor delta (Homo sapiens). As to the kind of experiment: Partial agonist activity at Gal4-fused PPARdelta LBD (unknown origin) expressed in HEK293T cells at 10 uM after 14 to 16 hrs by dual-Glo luciferase assay. The format is cell-based.

Calls of active or inactive are those of the source. The calls are words filed in the database; no cut-off is given here.

Broadly, the EC50 is the concentration giving half of the maximal effect. Turning to `CCCCCC[C@@H](Sc1nc2ccc(NS(=O)(=O)c3ccc(Cl)cc3Cl)cc2s1)C(=O)O`, the EC50 turned out to be 0.43 µM in data set [1], 0.16 µM in data set [7], 0.81 µM in data set [8] and 0.0016 µM in data set [10]. For the same molecule, the result in [2], in [4] and in [6] was Active. The max activation in data set [3] came out at 101%; in data set [9], 18%; in data set [11], 26%. Further, in data set [5], the Activity result is “Not Active”.

`CCCCCCC(Sc1nc2ccc(NCc3cc(Cl)cc(Cl)c3)cc2s1)C(=O)O` (centres undefined): the EC50 is 3.8 µM in data set [1], 9.2 µM in [8] and 2.9 µM in data set [10]. Moreover, the max activation in data set [3] stood at 35%; in [9], 19%; in data set [11], 25%.

As to `CCCCCCC(Sc1nc2ccc(NS(=O)(=O)c3ccc(-c4ccccc4)cc3)cc2s1)C(=O)O` (centres undefined), the results for the EC50 in [1] and in [10] were 5 µM and 0.26 µM, respectively. In addition, the max activation in data set [3] came out at 26%; in data set [9], 23%. Moreover, the result in [12] was inactive.

For `CCCCCCC(Sc1nc2ccc(NCc3cccc(Cl)c3)cc2s1)C(=O)O` (centres undefined), the EC50 in [1] stood at 1.9 µM; in data set [10], 1.5 µM. Also, the results for the max activation in data set [3] and in data set [9] were 47% and 51%, respectively. Further, the outcome in data set [12] was inactive.

For `CCCCCCC(Sc1nc2ccc(NC(=O)c3ccc(C(C)(C)C)cc3)cc2s1)C(=O)O` (centres undefined), the EC50 in [1] is 3.1 µM; in [8] it was 6.2 µM; in data set [10] it was 4.3 µM. The max activation in data set [3] is 19%; in data set [9], 12%; in data set [11] it was 22%.

For `CCCCC(Sc1nc2ccc(NC(=O)c3ccc(C(C)(C)C)cc3)cc2s1)C(=O)O` (centres undefined), the 50% effective concentration (EC50) was determined as 4.4 µM in [1] and 3.7 µM in data set [10]. Besides, the max activation in data set [3] was 7.1%; in [9] it was 11%. For the same molecule, in data set [12], the result was inactive.

As to `CCCCCCC(Sc1nc2ccc(NC(=O)c3ccccc3)cc2s1)C(=O)O` (centres undefined), the values for the EC50 in data set [1], in [8] and in [10] were 0.77 µM, 7 µM and 4.9 µM, respectively. Moreover, the results for the max activation in [3], in data set [9] and in [11] were 43%, 31% and 27%, respectively.

With `CCCCCCC(Sc1nc2ccc(NCc3ccccc3)cc2s1)C(=O)O` (centres undefined), the values for the EC50 in [1], in data set [8] and in [10] were 1 µM, 6.1 µM and 1.7 µM, respectively. Moreover, the max activation came out at 47% in [3], 28% in data set [9] and 19% in [11].

In the case of `CCCCCCC(Sc1nc2ccc(NCc3ccc(Cl)cc3)cc2s1)C(=O)O` (centres undefined), the EC50 came out at 1.36 µM in [1] and 2.4 µM in [10]. Further, the max activation in data set [3] amounted to 50%; in [9], 37%. The outcome in [12] was inactive.

Regarding `CCCCCCC(Sc1nc2ccc(NS(=O)(=O)c3ccc(C(C)(C)C)cc3)cc2s1)C(=O)O` (centres undefined), the EC50 in data set [1] was determined as 0.9 µM; in data set [10], 0.7 µM. In addition, the max activation in data set [3] turned out to be 30%; in data set [9] it was 17%. Further, the outcome in [12] was inactive.

`CCCCCCC(Sc1nc2ccc(NCc3ccc(C(C)(C)C)cc3)cc2s1)C(=O)O` (centres undefined): the EC50 in data set [1] came out at 4 µM; in data set [10], 3.7 µM. Besides, the figures for the max activation in [3] and in data set [9] were 28% and 39%, respectively. Also, in data set [12], the outcome was inactive.

Consider `CCCCCCC(Sc1nc2ccc(NCc3ccc(Cl)c(Cl)c3)cc2s1)C(=O)O` (centres undefined), for which the EC50 in [1] was 1.4 µM; in data set [8], more than 10 µM; in data set [10] it was 2.8 µM. Also, the max activation stood at 73% in data set [3] and 26% in [9].

Regarding `CCCCCCC(Sc1nc2ccc(NCc3ccc4ccccc4c3)cc2s1)C(=O)O` (centres undefined), the EC50 amounted to 4 µM in data set [1], 4.3 µM in data set [8] and 3 µM in [10]. For the same molecule, the max activation in data set [3] turned out to be 53%; in data set [9] it was 32%; in [11], 23%.

On to `CCCCCCC(Sc1nc2ccc(NCc3ccc(-c4ccccc4)cc3)cc2s1)C(=O)O` (centres undefined), for which the EC50 in data set [1] was 0.4 µM; in [8], more than 10 µM; in [10], 0.77 µM. The max activation in data set [3] was determined as 34%; in data set [9], 26%.

`CCCCCCC(Sc1nc2ccc(NS(=O)(=O)c3ccc(Cl)cc3)cc2s1)C(=O)O` (centres undefined): the EC50 in data set [1] was 0.7 µM; in data set [8], 5.3 µM; in [10], 0.05 µM. The max activation in data set [3] worked out at 39%; in data set [9], 16%; in [11] it was 21%.

In the case of `CCCCCCC(Sc1nc2ccc(NCc3ccc(C(F)(F)F)cc3)cc2s1)C(=O)O` (centres undefined), the EC50 is 3.1 µM in data set [1], more than 10 µM in data set [8] and 1.8 µM in data set [10]. Further, the values for the max activation in data set [3] and in data set [9] were 39% and 59%, respectively.

`CCCCCC[C@H](Sc1nc2ccc(NS(=O)(=O)c3ccc(Cl)cc3Cl)cc2s1)C(=O)O`: the EC50 in data set [1] came out at 0.25 µM; in [8], 0.4 µM; in data set [10], 0.16 µM. Besides, the max activation came out at 75% in data set [3], 28% in [9] and 13% in data set [11]. Further, the Activity entry in data set [5] is “Not Active”.

The record behind these values is ChEMBL document CHEMBL4354876, “A Selective Modulator of Peroxisome Proliferator-Activated Receptor γ with an Unprecedented Binding Mode” (J Med Chem, 2020).
